Results as given in ChEMBL document CHEMBL4725343, “Medicinal Chemistry Optimization of a Diaminopurine Chemotype: Toward a Lead for Trypanosoma brucei Inhibitors” (J Med Chem, 2020).

Key:
[1] = Distribution coefficient between octanol and aqueous buffer, logD of the compound in pH 7.4 buffer by UPLC-MS-based shake flask method; type: physicochemical; settings: octanol/water
[2] = AUC in ABT-treated NMRI mouse infected with Trypanosoma brucei brucei STIB795 at 30 mg/kg, ip measured up to 6 hrs on day 1 by LC-MS/MS analysis; type: ADME, organism-based; design: route intraperitoneal, dose 30 mg/kg/day, time <=6; settings: in vivo
How it was run: (§1)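 Female NMRI mice infected ip with 10^4 bloodstream T. b. brucei STIB795 in TDB glucose. Dosing began day 3 after infection with parasitemia confirmed (n=3): oral ABT 50 mg/kg 1 h before ip 30 mg/kg (0.2 mL; 4% DMSO, 20% Captisol). Blood taken at 0.5, 2, 4, 6 h on day 1, extracted with nifedipine internal standard, LC-MS/MS.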

[3] = Cmax in NMRI mouse at 10 mg/kg, ip measured up to […]rs on day 1 by LC-MS/MS analysis; type: ADME, organism-based; design: route intraperitoneal, dose 10 mg/kg; settings: in vivo
How it was run: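 Female NMRI mice, uninfected (n=3), received a single ip dose of 10 mg/kg at 10 mL/kg, in 1% DMSO/99% of 20% (w/v) SBEβ-CD in water. Tail-vein blood was collected into K2EDTA at 0.0833 to 24 h and diluted with an equal volume of water. Samples underwent liquid–liquid extraction with nifedipine as internal standard, followed by LC-MS/MS.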

[4] = Tmax in ABT-treated NMRI mouse at 30 mg/kg, ip measured up to 6 hrs on day 1 by LC-MS/MS analysis; type: ADME, organism-based; settings: in vivo, dose 30 mg/kg/day
How it was run: (§2)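 Female NMRI mice, infected with STIB795 or uninfected, pretreated with ABT 50 mg/kg po 1 h before 30 mg/kg ip. Vehicle 4% DMSO, 20% Captisol. Tail blood taken at 0.5, 2, 4 and 6 h on day 1 and diluted with water. Liquid–liquid extraction with nifedipine internal standard, then LC-MS/MS.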

[5] = Apparent permeability across basolateral to apical side in human Caco2 cells after 2 hrs; type: ADME, cell-based; settings: caco-2, 2 h
[6] = AUC in NMRI mouse at 10 mg/kg, ip measured up to 6 hrs on day 1 by LC-MS/MS analysis; type: ADME, organism-based; design: route intraperitoneal, dose 10 mg/kg; settings: in vivo
How it was run: (§3)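 Female NMRI mice, uninfected, single ip dose 10 mg/kg at 10 mL/kg in 1% DMSO/99% of 20% (w/v) SBEβ-CD (Captisol) in water. Tail-vein blood into K2EDTA at 0.0833, 0.25, 0.5, 1, 2, 4, 6, 8 and 24 h. Blood diluted 1:1 in water, liquid–liquid extraction with nifedipine internal standard, LC-MS/MS.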

[7] = AUC in ABT-treated NMRI mouse at 30 mg/kg, ip measured up to 6 hrs on day 1 by LC-MS/MS analysis; type: ADME, organism-based; design: route intraperitoneal, dose 30 mg/kg/day, time <=6; settings: in vivo
How it was run: (§4)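 Uninfected female NMRI mice (n=3), oral 1-aminobenzotriazole 50 mg/kg/day 1 h before each ip dose of 30 mg/kg/day (0.2 mL; vehicle 4% DMSO, 20% Captisol). Blood sampled at 0.5, 2, 4 and 6 h on day 1. Samples processed by liquid–liquid extraction with nifedipine internal standard, then LC-MS/MS.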

[8] = Cmax in ABT-treated NMRI mouse at 30 mg/kg, ip measured up to 6 hrs on day 1 by LC-MS/MS analysis; type: ADME, organism-based; design: route intraperitoneal, dose 30 mg/kg/day, time <=6; settings: in vivo
How it was run: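 Female NMRI mice, uninfected (n=3), were given ABT 50 mg/kg/day 1 h before each ip dose of 30 mg/kg/day, in a vehicle of 4% DMSO and 20% Captisol, as a 0.2 mL injection. Blood was sampled at 0.5, 2, 4 and 6 h on day 1. Samples underwent liquid–liquid extraction with nifedipine as internal standard, followed by LC-MS/MS.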

[9] = Apparent permeability across apical to basolateral side in human Caco2 cells after 2 hrs; type: ADME, cell-based; settings: caco-2, 2 h
[10] = AUC(0 to t) in ABT-treated NMRI mouse infected with Trypanosoma brucei brucei STIB795 at 30 mg/kg, ip measured up to 6 hrs on day 1 by LC-MS/MS analysis; type: ADME, organism-based; design: route intraperitoneal, dose 30 mg/kg/day, time <=6; settings: in vivo; how it was run: as §1
[11] = Cmax in ABT-treated NMRI mouse infected with Trypanosoma brucei brucei STIB795 at 30 mg/kg, ip measured up to 6 hrs on day 1 by LC-MS/MS analysis; type: ADME, organism-based; design: route intraperitoneal, dose 30 mg/kg/day, time <=6; settings: in vivo
How it was run: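 Female NMRI mice were infected ip with 10^4 bloodstream-form T. b. brucei STIB795. From day 3 they received ABT 50 mg/kg/day 1 h before ip dosing at 30 mg/kg/day (n=3), in a vehicle of 4% DMSO and 20% Captisol, for 5 days. Blood was sampled at 0.5, 2, 4 and 6 h on day 1. Quantitation was by LC-MS/MS after liquid–liquid extraction with nifedipine as internal standard.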

[12] = Apparent permeability across apical to basolateral side in human Caco2 cells assessed as drug recovery after 2 hrs; type: ADME, cell-based; settings: caco-2, 2 h
[13] = Apparent permeability across basolateral to apical side in human Caco2 cells assessed as drug recovery after 2 hrs; type: ADME, cell-based; settings: caco-2, 2 h
[14] = Tmax in ABT-treated NMRI mouse infected with Trypanosoma brucei brucei STIB795 at 30 mg/kg, ip measured up to 6 hrs on day 1 by LC-MS/MS analysis; type: ADME, organism-based; settings: in vivo, dose 30 mg/kg/day; how it was run: as §2
[15] = AUC(0 to t) in ABT-treated NMRI mouse at 30 mg/kg, ip measured up to 6 hrs on day 1 by LC-MS/MS analysis; type: ADME, organism-based; design: route intraperitoneal, dose 30 mg/kg/day, time <=6; settings: in vivo; how it was run: as §4
[16] = AUC (0 to t) in NMRI mouse at 10 mg/kg, ip measured up to 6 hrs on day 1 by LC-MS/MS analysis; type: ADME, organism-based; design: route intraperitoneal, dose 10 mg/kg; settings: in vivo; how it was run: as §3
[17] = Tmax in NMRI mouse at 10 mg/kg, ip measured up to 6 hrs on day 1 by LC-MS/MS analysis; type: ADME, organism-based; settings: in vivo
How it was run: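 Uninfected female NMRI mice given 10 mg/kg ip at 10 mL/kg in 1% DMSO/99% of 20% (w/v) SBEβ-CD in water, n=3. Tail-vein blood collected into K2EDTA at 0.0833–24 h and diluted 1:1 with water. Extracted with internal standard nifedipine and quantified by LC-MS/MS.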

Row | Structure (SMILES) | logD [1] | AUC [2] | Cmax [3] | Tmax [4] | Papp [5] | AUC [6] | AUC [7] | Cmax [8] | Papp [9] | AUCt [10] | Cmax [11] | Drug recovery [12] | Drug recovery [13] | Tmax [14] | AUCt [15] | AUCt [16] | Tmax [17]
1 | FC(F)(F)CNc1nc(Nc2ccsc2)nc2[nH]cnc12 | 3.1 |  |  |  |  |  |  |  |  |  |  |  |  |  |  |  | 
2 | Cn1nccc1Nc1nc(NCC(F)(F)F)c2nc[nH]c2n1 | 1.9 | 83443 ng·h/mL | 11.8 µM | 30 min | 44 10^-6 cm/s | 5350 ng·h/mL | 52521 ng·h/mL | 15767 ng/mL | 5.8 10^-6 cm/s | 77666 ng·h/mL | 17267 ng/mL | 87% | 102% | 30 min | 51799 ng·h/mL | 5340 ng·h/mL | 15 min
